Measurements: ChEMBL document CHEMBL5724801, “EUbOPEN Chemogenomics Library - Multiplex” (2024)
Where “and” joins values, the source holds several entries; their conditions need not be identical. Equal values may be shown once.

Test system: U2OS
Experiment: Multiplex assay against U2OS
Format: toxicity, cell-based
Settings: human
Summary of the method: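 Four dyes were applied at seeding to live cells: Hoechst33342, BioTracker Green Microtubule Cytoskeleton Dye, MitoTracker Red and Annexin V Alexa Fluor 680. Imaging after compound addition used a CQ1 microscope at 37°C and 5% CO2. CellPathfinder machine-learning gating then sorted cells into Hoechst high-intensity objects or normal cells, normal cells into healthy, pyknosed or fragmented nuclei, and pyknosed cells into mitotic or apoptotic, with tubulin, mitochondrial-mass and membrane-permeability phenotypes given as per cents of healthy-nucleus cells.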

[1] = 12 h, 1 µM, compound concentration 1 uM
[2] = 12 h, 10 µM, compound concentration 10 uM
[3] = 24 h, 1 µM, compound concentration 1 uM
[4] = 24 h, 10 µM, compound concentration 10 uM
[5] = 48 h, 1 µM, compound concentration 1 uM
[6] = 48 h, 10 µM, compound concentration 10 uM

O=C(NCC(=O)N1CC[C@H](N[C@H]2CC[C@@](O)(c3ccc(-c4ncccn4)cn3)CC2)C1)c1cccc(C(F)(F)F)c1 [PF-4136309]
Population Apoptotic (%) [1]: 79% and 93% | Population Fragmented Nuclei (%) [1]: 25% and 13% | Population Healthy Nuclei (%) [1]: 64% and 74% | Population Hoechst High Intensity Objects (%) [1]: 1% and 4% | Population Membrane Permeable-Phenotype (%) [1]: 6% and 11% | Population Mitochondria Different-Phenotype (%) [1]: 3% and 5% | Population Normal (%) [1]: 98% and 95% | Population Pyknosed Nuclei (%) [1]: 9% and 12% | Population Tubulin-Different-Phenotype (%) [1]: 4% and 8% | Total Cell Count [1]: 249 and 138 | Population Apoptotic (%) [2]: 68% and 60% | Population Fragmented Nuclei (%) [2]: 25% and 22% | Population Healthy Nuclei (%) [2]: 62% and 66% | Population Hoechst High Intensity Objects (%) [2]: 4% and 1% | Population Membrane Permeable-Phenotype (%) [2]: 15% and 25% | Population Mitochondria Different-Phenotype (%) [2]: 4% and 10% | Population Mitotic Cells (%) [2]: 31% and 40% | Population Normal (%) [2]: 95% and 98% | Population Pyknosed Nuclei (%) [2]: 12% and 11% | Population Tubulin-Different-Phenotype (%) [2]: 9% and 11% | Total Cell Count [2]: 242 and 90 | Population Apoptotic (%) [3]: 80% and 91% | Population Fragmented Nuclei (%) [3]: 22% and 16% | Population Healthy Nuclei (%) [3]: 69% and 76% | Population Hoechst High Intensity Objects (%) [3]: 1% and 3% | Population Membrane Permeable-Phenotype (%) [3]: 4% and 5% | Population Mitochondria Different-Phenotype (%) [3]: 2% and 4% | Population Mitotic Cells (%) [3]: 20% and 8% | Population Normal (%) [3]: 98% and 96% | Population Pyknosed Nuclei (%) [3]: 8% and 7% | Population Tubulin-Different-Phenotype (%) [3]: 2% | Total Cell Count [3]: 304 and 169 | Population Apoptotic (%) [4]: 83% and 75% | Population Fragmented Nuclei (%) [4]: 23% and 21% | Population Healthy Nuclei (%) [4]: 62% and 70% | Population Hoechst High Intensity Objects (%) [4]: 3% and 0% | Population Membrane Permeable-Phenotype (%) [4]: 10% and 15% | Population Mitochondria Different-Phenotype (%) [4]: 3% and 11% | Population Mitotic Cells (%) [4]: 16% and 25% | Population Normal (%) [4]: 96% and 99% | Population Pyknosed Nuclei (%) [4]: 13% and 7% | Population Tubulin-Different-Phenotype (%) [4]: 3% and 7% | Total Cell Count [4]: 271 and 102 | Population Apoptotic (%) [5]: 87% and 96% | Population Fragmented Nuclei (%) [5]: 14% and 12% | Population Healthy Nuclei (%) [5]: 74% and 75% | Population Hoechst High Intensity Objects (%) [5]: 2% and 3% | Population Membrane Permeable-Phenotype (%) [5]: 4% and 6% | Population Mitochondria Different-Phenotype (%) [5]: 3% | Population Mitotic Cells (%) [5]: 12% and 4% | Population Normal (%) [5]: 97% and 96% | Population Pyknosed Nuclei (%) [5]: 11% | Population Tubulin-Different-Phenotype (%) [5]: 3% and 4% | Total Cell Count [5]: 443 and 224 | Population Apoptotic (%) [6]: 69% and 92% | Population Fragmented Nuclei (%) [6]: 22% and 20% | Population Healthy Nuclei (%) [6]: 61% and 60% | Population Hoechst High Intensity Objects (%) [6]: 4% and 0% | Population Membrane Permeable-Phenotype (%) [6]: 9% and 15% | Population Mitochondria Different-Phenotype (%) [6]: 5% and 8% | Population Normal (%) [6]: 95% and 100% | Population Pyknosed Nuclei (%) [6]: 15% and 18% | Population Tubulin-Different-Phenotype (%) [6]: 4% | Total Cell Count [6]: 360 and 138

COc1cc2nc(N3CCN(C(=O)c4ccco4)CC3)nc(N)c2cc1OC.Cl [PRAZOSIN HYDROCHLORIDE]
Population Apoptotic (%) [1]: 88% and 94% | Population Fragmented Nuclei (%) [1]: 21% and 18% | Population Healthy Nuclei (%) [1]: 70% and 69% | Population Hoechst High Intensity Objects (%) [1]: 2% and 1% | Population Membrane Permeable-Phenotype (%) [1]: 4% and 5% | Population Mitochondria Different-Phenotype (%) [1]: 2% and 7% | Population Mitotic Cells (%) [1]: 11% and 5% | Population Normal (%) [1]: 97% and 98% | Population Pyknosed Nuclei (%) [1]: 7% and 12% | Population Tubulin-Different-Phenotype (%) [1]: 1% and 8% | Total Cell Count [1]: 235 and 159 | Population Apoptotic (%) [2]: 86% and 72% | Population Fragmented Nuclei (%) [2]: 25% and 15% | Population Healthy Nuclei (%) [2]: 67% and 74% | Population Hoechst High Intensity Objects (%) [2]: 3% and 0% | Population Membrane Permeable-Phenotype (%) [2]: 12% and 4% | Population Mitochondria Different-Phenotype (%) [2]: 2% and 5% | Population Mitotic Cells (%) [2]: 13% and 27% | Population Normal (%) [2]: 96% and 99% | Population Pyknosed Nuclei (%) [2]: 7% and 9% | Population Tubulin-Different-Phenotype (%) [2]: 6% and 7% | Total Cell Count [2]: 216 and 114 | Population Apoptotic (%) [3]: 95% and 100% | Population Fragmented Nuclei (%) [3]: 22% and 15% | Population Healthy Nuclei (%) [3]: 69% and 74% | Population Hoechst High Intensity Objects (%) [3]: 1% and 0% | Population Membrane Permeable-Phenotype (%) [3]: 8% and 10% | Population Mitochondria Different-Phenotype (%) [3]: 2% and 5% | Population Mitotic Cells (%) [3]: 4% and 0% | Population Normal (%) [3]: 98% and 100% | Population Pyknosed Nuclei (%) [3]: 7% and 10% | Population Tubulin-Different-Phenotype (%) [3]: 4% and 9% | Total Cell Count [3]: 273 and 188 | Population Apoptotic (%) [4]: 78% and 85% | Population Fragmented Nuclei (%) [4]: 23% and 13% | Population Healthy Nuclei (%) [4]: 68% and 71% | Population Hoechst High Intensity Objects (%) [4]: 2% and 1% | Population Membrane Permeable-Phenotype (%) [4]: 8% and 7% | Population Mitochondria Different-Phenotype (%) [4]: 6% and 5% | Population Mitotic Cells (%) [4]: 21% and 14% | Population Normal (%) [4]: 97% and 98% | Population Pyknosed Nuclei (%) [4]: 7% and 15% | Population Tubulin-Different-Phenotype (%) [4]: 6% and 4% | Total Cell Count [4]: 244 and 138 | Population Apoptotic (%) [5]: 94% and 100% | Population Fragmented Nuclei (%) [5]: 16% and 15% | Population Healthy Nuclei (%) [5]: 74% and 77% | Population Hoechst High Intensity Objects (%) [5]: 2% and 1% | Population Membrane Permeable-Phenotype (%) [5]: 6% and 7% | Population Mitochondria Different-Phenotype (%) [5]: 2% and 7% | Population Mitotic Cells (%) [5]: 5% and 0% | Population Normal (%) [5]: 97% and 98% | Population Pyknosed Nuclei (%) [5]: 9% and 7% | Population Tubulin-Different-Phenotype (%) [5]: 2% and 5% | Total Cell Count [5]: 388 and 266 | Population Apoptotic (%) [6]: 96% and 94% | Population Fragmented Nuclei (%) [6]: 20% and 15% | Population Healthy Nuclei (%) [6]: 71% and 76% | Population Hoechst High Intensity Objects (%) [6]: 1% and 2% | Population Membrane Permeable-Phenotype (%) [6]: 5% | Population Mitochondria Different-Phenotype (%) [6]: 2% and 6% | Population Mitotic Cells (%) [6]: 3% and 5% | Population Normal (%) [6]: 98% and 97% | Population Pyknosed Nuclei (%) [6]: 8% | Population Tubulin-Different-Phenotype (%) [6]: 3% | Total Cell Count [6]: 341 and 208
